Assay results published in ChEMBL document CHEMBL4387760, “Synthesis of oxytocin derivatives lipidated via a carbonate or carbamate linkage as a long-acting therapeutic agent for social impairment-like behaviors” (Bioorg Med Chem, 2019).
pEC50: −log10 of the molar value. Calls of active or inactive are those of the source. No cut-off for these calls is given here.

What was measured:
Oxytocin receptor = biological target: T1, Oxytocin receptor (Homo sapiens, UniProt P30559); assay: Agonist activity at human OTR receptor expressed in HEK293 cells assessed as intracellular calcium level measured at 3 secs interval for 5 mins by fura-2/AM dye based micro spectrofluorometric method; type: functional, cell-based
T1 sequence (P30559 whole entry): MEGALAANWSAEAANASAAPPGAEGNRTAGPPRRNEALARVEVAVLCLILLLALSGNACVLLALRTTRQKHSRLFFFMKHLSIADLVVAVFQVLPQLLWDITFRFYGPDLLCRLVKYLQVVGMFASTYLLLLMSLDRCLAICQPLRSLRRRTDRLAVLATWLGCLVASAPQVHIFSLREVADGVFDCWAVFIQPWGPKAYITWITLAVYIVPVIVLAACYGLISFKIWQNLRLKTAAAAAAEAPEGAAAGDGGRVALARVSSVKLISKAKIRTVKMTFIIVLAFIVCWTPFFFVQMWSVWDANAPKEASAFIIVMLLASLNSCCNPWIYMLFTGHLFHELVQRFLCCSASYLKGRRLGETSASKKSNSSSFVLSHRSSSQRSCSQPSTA
Summary of the method: (§1)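 HEK-293 cells stably expressing the receptor (G418-selected) were loaded with fura-2/AM for 30 min at 37 °C and washed in HEPES-buffered saline, pH 7.4. Fluorescence was read at 37 °C with 340/380 nm excitation, and F340/F380 was normalized to the 10 s baseline. Responses were expressed as % of the OT maximum (OTR) or the AVP maximum (V1A), with EC50 from 3 independent experiments at 20 cells/dish.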

Vasopressin V1a receptor = Vasopressin V1a receptor (Homo sapiens, UniProt P37288); assay: Agonist activity at human V1A receptor expressed in HEK293 cells assessed as intracellular calcium level measured at 3 secs interval for 5 mins by fura-2/AM dye based micro spectrofluorometric method; type: functional, cell-based; summary of the method: as §1
Vasopressin V1a receptor, sequence (P37288 whole entry): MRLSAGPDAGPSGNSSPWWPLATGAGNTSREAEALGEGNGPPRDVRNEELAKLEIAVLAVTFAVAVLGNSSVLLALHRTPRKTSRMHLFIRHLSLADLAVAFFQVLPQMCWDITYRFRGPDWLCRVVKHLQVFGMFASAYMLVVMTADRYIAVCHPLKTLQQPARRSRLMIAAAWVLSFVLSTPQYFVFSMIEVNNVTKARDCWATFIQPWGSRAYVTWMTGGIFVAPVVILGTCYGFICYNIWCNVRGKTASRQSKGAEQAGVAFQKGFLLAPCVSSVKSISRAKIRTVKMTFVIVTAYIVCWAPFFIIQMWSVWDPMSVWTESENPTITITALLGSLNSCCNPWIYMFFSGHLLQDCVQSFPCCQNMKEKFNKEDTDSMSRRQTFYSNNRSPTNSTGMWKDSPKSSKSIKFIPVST

Vasopressin V1b receptor = biological target: T2, Vasopressin V1b receptor (Homo sapiens, UniProt P47901); assay: Agonist activity at human V1B receptor expressed in HEK293 cells assessed as intracellular calcium level measured at 3 secs interval for 5 mins by fura-2/AM dye based micro spectrofluorometric method; type: functional, cell-based
T2 sequence (P47901 whole entry): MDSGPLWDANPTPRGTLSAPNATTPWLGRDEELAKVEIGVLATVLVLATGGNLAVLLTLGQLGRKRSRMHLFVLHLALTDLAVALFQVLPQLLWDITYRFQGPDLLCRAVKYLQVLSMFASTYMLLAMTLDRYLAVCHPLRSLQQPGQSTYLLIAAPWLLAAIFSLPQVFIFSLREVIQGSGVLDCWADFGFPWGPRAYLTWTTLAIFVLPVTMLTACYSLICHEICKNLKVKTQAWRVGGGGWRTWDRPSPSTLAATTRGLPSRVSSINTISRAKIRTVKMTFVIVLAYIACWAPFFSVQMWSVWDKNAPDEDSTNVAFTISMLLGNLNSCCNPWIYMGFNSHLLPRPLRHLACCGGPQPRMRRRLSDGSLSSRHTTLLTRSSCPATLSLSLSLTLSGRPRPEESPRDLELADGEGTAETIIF

[1] = biological target: T3, Oxytocin receptor (Homo sapiens) (UniProt P30559); assay: Agonist activity at human OTR receptor expressed in HEK293 cells measured at 3 secs interval for 5 mins by fura-2/AM dye based micro spectrofluorometric method relative to OT; type: cell-based
T3 sequence (whole entry): T1 sequence (P30559 whole entry)
Summary of the method: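 HEK-293 cells stably expressing human OTR (G418-selected) were loaded with fura-2/AM (final […] as printed) at 37 °C for 30 min, then washed in HEPES-buffered saline, pH 7.4. F340/F380 ratio was read every 3 s for 5 min at 37 °C, normalized to 10-s pre-application baseline, as % of maximal OT response. Three independent experiments, 20 cells per dish; EC50 derived.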

Mus musculus [2] = assay: Improvement in paternal nurturing behavior in CD38 knock out Slc:ICR mouse sire model of autism spectrum disorder assessed as parental scores to retrieve pups by sires at 100 ng/100 g, ip administered as single dose measured after 30 mins by parental retrieval test (reference value: 0 +/- 0 No units); type: functional
Mus musculus [3] = assay: Improvement in paternal nurturing behavior in CD38 knock out Slc:ICR mouse sire model of autism spectrum disorder assessed as parental scores to retrieve pups by sires at 100 ng/100 g, ip administered as single dose measured after 24 hrs by parental retrieval test (reference value: 0 +/- 0 No units); type: functional
Mus musculus [4] = assay: Improvement in paternal nurturing behavior in CD38 knock out Slc:ICR mouse sire model of autism spectrum disorder assessed as parental scores to retrieve pups by sires at 100 ng/100 g, ip administered as single dose measured after 6 hrs by parental retrieval test; type: functional, organism-based
Summary of the method: (§2)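 This time-course test used CD38KOCC sires (Slc:ICR) paired with females. Each received a single ip dose of 100 ng/100 g body weight in PBS, with PBS as vehicle control. Paternal pup-retrieval scores were recorded at successive times after injection, including 6, 12, 24 and 48 h. Treatment effects were analysed by two-way ANOVA.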

Mus musculus [5] = assay: Improvement in paternal nurturing behavior in CD38 knock out Slc:ICR mouse sire model of autism spectrum disorder assessed as increase in parental scores to retrieve pups by sires at 100 ng/100 g, ip administered as single dose measured after 12 hrs by parental retrieval test; type: functional, organism-based; summary of the method: as §2
Mus musculus [6] = assay: Improvement in paternal nurturing behavior in CD38 knock out Slc:ICR mouse sire model of autism spectrum disorder assessed as increase in parental scores to retrieve pups by sires at 100 ng/100 g, ip administered as single dose measured after 24 hrs by parental retrieval test; type: functional, organism-based
Mus musculus [7] = assay: Improvement in paternal nurturing behavior in CD38 knock out Slc:ICR mouse sire model of autism spectrum disorder assessed as increase in parental scores to retrieve pups by sires at 100 ng/100 g, ip administered as single dose measured after 48 hrs by parental retrieval test; type: functional, organism-based; summary of the method: as §2

Structure (SMILES)	pEC50 (Oxytocin receptor)	pEC50 (Vasopressin V1a receptor)	pEC50 (Vasopressin V1b receptor)	Emax [1] [%]	Activity (Mus musculus [2])	Activity (Mus musculus [3])	Activity (Mus musculus [4])	Activity (Mus musculus [5])	Activity (Mus musculus [6])	Activity (Mus musculus [7])
CCCCCCCCCCCCCCCC(=O)N[C@H]1CSSC[C@@H](C(=O)N2CCC[C@H]2C(=O)N[C@@H](CC(C)C)C(=O)NCC(N)=O)NC(=O)[C@H](CC(N)=O)NC(=O)[C@H](CCC(N)=O)NC(=O)[C@H]([C@@H](C)CC)NC(=O)[C@H](Cc2ccc(OC(=O)NCCCCCCCCCCCCCC)cc2)NC1=O	< 4.00	< 4.00	< 4.00	0	3.3	3.6				
CC[C@H](C)[C@@H]1NC(=O)[C@H](Cc2ccc(O)cc2)NC(=O)[C@@H](N)CSSC[C@@H](C(=O)N2CCC[C@H]2C(=O)N[C@@H](CC(C)C)C(=O)NCC(N)=O)NC(=O)[C@H](CC(N)=O)NC(=O)[C@H](CCC(N)=O)NC1=O [OXYTOCIN]					5.3	0	inactive			
CCCCCCCCCCCCCCCC(=O)N[C@H]1CSSC[C@@H](C(=O)N2CCC[C@H]2C(=O)N[C@@H](CC(C)C)C(=O)NCC(N)=O)NC(=O)[C@H](CC(N)=O)NC(=O)[C@H](CCC(N)=O)NC(=O)[C@H]([C@@H](C)CC)NC(=O)[C@H](Cc2ccc(OC(=O)OCCCCCCCCCCCCCC)cc2)NC1=O		< 4.00	< 4.00	15.3	6.8	3.1				
CCCCCCCCCCCCCCCCOC(=O)Oc1ccc(C[C@@H]2NC(=O)[C@@H](NC(=O)CCCCCCCCCCCCCCC)CSSC[C@@H](C(=O)N3CCC[C@H]3C(=O)N[C@@H](CC(C)C)C(=O)NCC(N)=O)NC(=O)[C@H](CC(N)=O)NC(=O)[C@H](CCC(N)=O)NC(=O)[C@H]([C@@H](C)CC)NC2=O)cc1	< 4.00	< 4.00	< 4.00	0	2	5.2		Active	Active	inactive
CCCCCCCCCCCCCCCOC(=O)Oc1ccc(C[C@@H]2NC(=O)[C@@H](NC(=O)CCCCCCCCCCCCCCC)CSSC[C@@H](C(=O)N3CCC[C@H]3C(=O)N[C@@H](CC(C)C)C(=O)NCC(N)=O)NC(=O)[C@H](CC(N)=O)NC(=O)[C@H](CCC(N)=O)NC(=O)[C@H]([C@@H](C)CC)NC2=O)cc1	< 4.00	< 4.00	< 4.00	0	3.9	2.9				
CCCCCCCCCCCCCCCNC(=O)Oc1ccc(C[C@@H]2NC(=O)[C@@H](NC(=O)CCCCCCCCCCCCCCC)CSSC[C@@H](C(=O)N3CCC[C@H]3C(=O)N[C@@H](CC(C)C)C(=O)NCC(N)=O)NC(=O)[C@H](CC(N)=O)NC(=O)[C@H](CCC(N)=O)NC(=O)[C@H]([C@@H](C)CC)NC2=O)cc1	< 5.00	< 4.00	< 4.00		2	3.1				
CCCCCCCCCCCCCCCCNC(=O)Oc1ccc(C[C@@H]2NC(=O)[C@@H](NC(=O)CCCCCCCCCCCCCCC)CSSC[C@@H](C(=O)N3CCC[C@H]3C(=O)N[C@@H](CC(C)C)C(=O)NCC(N)=O)NC(=O)[C@H](CC(N)=O)NC(=O)[C@H](CCC(N)=O)NC(=O)[C@H]([C@@H](C)CC)NC2=O)cc1	< 4.00	< 4.00	< 4.00	0	1.9	3.4				
